Source: PubChem BioAssay
IMP-1 inh – inhibitors of Pseudomonas aeruginosa IMP-1 metallo-beta-lactamase; purified IMP-1, nitrocefin hydrolysis, epi-absorbance fluorescence; inhibition, % at 5.6 µM; actives 0.45% (n = 290,000); AID 1556;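 active = inhibition above the mean plus 3 SD of all compounds in the same screening run, cut at about 4.5% in these data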
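System: Purified recombinant IMP-1 metallo-beta-lactamase enzyme | Measured by: Fluorescence quenching readout, ex 480/em 530 nm | Replication: Singlicate | Incubation: 15 min preincubation plus 25 min reaction at 25 °C | Evaluation: Percent inhibition from optical density relative to buffer-blank wells | Benchmarks: DMSO with and without IMP-1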
dFosB act-1 – enhances mouse delta FosB homodimer DNA binding. P13346. purified delta FosB, TAMRA-CDK5 oligo fluorescence polarization; percent of positive-control signal above neutral wells. activation, % at 25 µM. actives 0.99% (n = 340,000). AID 493131;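 active = mean activation above about 17%, with every replicate also reaching it, limit read from the data, passing the limit was not always enough; inconclusive = only one of the two conditions met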
m5-HT2A agonist – mouse HTR2A agonism via beta-arrestin recruitment | actives 0.66% (n = 360,000) | CHO-K1 mHTR2A beta-arrestin complementation, luminescence; percent of 30 µM serotonin response | activation, % at 7.6 µM | AID 624169;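 active = activation above a run cutoff, the mean activation of all tested compounds plus 3 SD, cut at about 14% in these data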
Target sequence (P35363 whole entry, looked up): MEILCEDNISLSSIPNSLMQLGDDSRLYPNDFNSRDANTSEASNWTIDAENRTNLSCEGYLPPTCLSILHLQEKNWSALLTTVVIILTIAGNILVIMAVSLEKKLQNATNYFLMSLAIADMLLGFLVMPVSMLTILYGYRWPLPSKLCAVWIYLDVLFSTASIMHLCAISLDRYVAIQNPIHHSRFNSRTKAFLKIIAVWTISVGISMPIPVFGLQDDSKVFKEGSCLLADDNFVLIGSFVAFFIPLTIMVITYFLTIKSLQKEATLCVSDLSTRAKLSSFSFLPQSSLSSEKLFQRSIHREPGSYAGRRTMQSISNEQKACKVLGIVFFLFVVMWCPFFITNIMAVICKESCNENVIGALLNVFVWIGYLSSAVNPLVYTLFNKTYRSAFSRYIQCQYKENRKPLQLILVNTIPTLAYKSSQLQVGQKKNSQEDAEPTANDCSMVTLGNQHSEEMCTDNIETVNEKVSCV
VIM-2 inh – inhibitors of Pseudomonas aeruginosa VIM-2 metallo-beta-lactamase; actives 0.89% (n = 290,000); purified VIM-2, nitrocefin hydrolysis, epi-absorbance fluorescence; AID 1527; inhibition, % at 5.6 µM;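 active = inhibition above the mean of all tested compounds plus 3 SD, cutoff set per screening run, cut at about 7.5% in these data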;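 also: red hydrolysis product quenches plate fluorescence so inhibitors raise well fluorescence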
dFosB act-2 – delta FosB (mouse) homodimer activation; shares compounds with dFosB act-1; purified delta FosB, TAMRA-CDK5 oligo fluorescence polarization; normalised: neutral wells 0, positive control 100; activation, % at 24.9 µM; 2,400 tested, under 10 active;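 active = highest replicate activation at or above 34% and every replicate reaching that threshold; inconclusive = meets only one of the two criteria; inactive = meets neither criterion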;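 also: higher polarization means more probe DNA bound by delta FosB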
Large screens that a line does not name were inactive (follow-up assays come after a bar, where shown). Rows were chosen to be rich in hits. Some 2.5% of all compounds tested hit in one or more screens of this group.

N#CC(C#N)=Cc1c[nH]c(=O)c(C#N)c1Nc1ccccc1	none (no result: IMP-1 inh, dFosB act-1, VIM-2 inh)
CC(C)c1ccc(/C=N/NC(=O)c2nnn(-c3nonc3N)c2CN(C)C2CCCCC2)cc1	none
O=C(Nc1ccccc1)Nc1nnc(Cc2ccccc2F)s1	none
Nc1nc(N)c2c(ccc3nccc32)[nH]1	dFosB act-1 36 | dFosB act-2 inactive
COc1ccc2cc1Oc1ccc(cc1)C[C@H]1c3c(cc4c(c3Oc3cc5c(cc3OC)CCN(C)[C@@H]5C2)OCO4)CCN1C	none (no result: IMP-1 inh, VIM-2 inh)
CCOc1ccc(/C=N/NC(=O)c2cc3ccccc3cc2OC)cc1	dFosB act-1 19 | dFosB act-2 inactive
CCN(CC)CCNC(=O)c1c(O)c2cc(OC)c(OC)cc2[nH]c1=O	dFosB act-1 24 | dFosB act-2 inactive
COc1ccc(CNS(=O)(=O)c2ccc(S(=O)(=O)N3CCCCC3)cc2)cc1	dFosB act-1 41 (no result: IMP-1 inh, VIM-2 inh) | dFosB act-2 inactive
C=CCOc1c(Br)cc(/C=N/NC(=O)Cc2ccc(C(F)(F)F)cc2[N+](=O)[O-])cc1OC	dFosB act-1 37 | dFosB act-2 inactive
O=C(NCc1nc(-c2ccc(C(F)(F)F)cc2)no1)Nc1ccc(OC(F)(F)F)cc1	dFosB act-1 24 | dFosB act-2 inactive
Cc1ccc(C(=O)OCC(=O)Nc2ccc3c(c2)OCCO3)cc1C	dFosB act-1 22 (no result: IMP-1 inh, VIM-2 inh) | dFosB act-2 inactive
O=C(O)c1cccc(CN2C(=O)c3ccccc3C2=O)c1	none
C=CCOc1ccc(/C=C2\SC(N3CCCCC3)=NC2=O)cc1	none
c1ccc(CSc2nnc(-c3c[nH]c4ccccc34)o2)cc1	dFosB act-1 20 | dFosB act-2 inactive
Cc1csc(NC(=O)CSc2ncc(-c3ccccc3)[nH]2)n1	none
CC(Oc1cc2oc(=O)c3c(c2cc1Cl)CCCC3)C(=O)NCc1cccnc1 (stereo not drawn)	none
Cc1ccc(Cn2nc(C)c(NC(=O)CSc3n[nH]c(C)c3[N+](=O)[O-])c2C)cc1	dFosB act-1 30 | dFosB act-2 inactive
O=C(Nc1ccc(Br)cn1)c1ccc2nccnc2c1	dFosB act-1 43 | dFosB act-2 inactive
CCOc1ccc(OCCCN(C)C)cc1	none
Cc1c(CC(=O)O)c(=O)oc2c(C)c(OCc3ccccc3)ccc12	none
CS(=O)(=O)c1ccc2nc(NC(=O)c3cccc(NS(=O)(=O)c4ccc(F)c(F)c4)c3)sc2c1	dFosB act-1 29 | dFosB act-2 inactive
Cc1ccc(C)c(C(=O)COC(=O)CCN2C(=O)C3C4CCC(C4)C3C2=O)c1 (stereo not drawn)	none
O=C(Nc1cc(S(=O)(=O)Nc2ccccc2Cl)ccc1O)c1cc2c(s1)CCCC2	dFosB act-1 32 | dFosB act-2 inactive
COc1cc(C(=O)N/N=C/c2ccc(OC(=O)c3ccccc3Cl)c(OC)c2)ccc1O	dFosB act-1 25 | dFosB act-2 inactive
Cn1c(=O)cc(SCC(=O)NCCCN2CCOCC2)c2ccccc21	none
CSc1ccccc1NC(=O)Nc1cccc(Cl)c1Cl	dFosB act-1 26 | dFosB act-2 inactive
COc1ccc2nc(SCC(=O)Nc3ccc4sc(C)nc4c3)c(C#N)cc2c1	dFosB act-1 21 | dFosB act-2 inactive
CC(C)C(OC(=O)c1cc2c(s1)CCCCC2)C(=O)NC(N)=O (stereo not drawn)	dFosB act-1 26 | dFosB act-2 inactive
CS(=O)(=O)c1cccc(C(=O)Nc2ccc(-c3nc4ccccc4[nH]3)cc2)c1	dFosB act-1 37 | dFosB act-2 inactive
CN1CCN(c2ccccc2NC(=O)c2ccc(N3CCCCC3)c([N+](=O)[O-])c2)CC1	none
COc1ccc(N2CCN(C3CCCN(Cc4cccc(OC)c4)C3)CC2)cc1 (stereo not drawn)	none
Cc1ccc(NC(=O)Cn2nnc(C(=O)NCc3cccs3)c2N)cc1Cl	none
CCc1ccccc1NC(=O)CSc1nnc(-c2cc(C)[nH]n2)n1N	none
CCCS(=O)(=O)c1nc(S(=O)(=O)c2ccc(C)cc2)c(NCCCN2CCCC2=O)s1	none
Cc1noc(C)c1-c1ccc(C(=O)Nc2ccc(C(C)C)cc2)c2occc12	none (no result: IMP-1 inh, dFosB act-1, VIM-2 inh)
CCNC(=O)CN(c1ccc(F)cc1)S(=O)(=O)c1ccc2c(c1)OCCO2	none
Cc1noc(C)c1C(=O)OCC(=O)NCc1ccc(Cl)cc1	none (no result: IMP-1 inh, VIM-2 inh)
NC(=O)C1CCN(C(=O)c2cccc(S(=O)(=O)N3CCCC3)c2)CC1	none (no result: IMP-1 inh, VIM-2 inh)
O=C(N/N=C/c1ccncc1)c1ccc(COc2cccc3cccnc23)cc1	none
CN(C)CCOc1nc(-c2ccccc2)nc2c1oc1ccccc12	none
O=C(CSc1nnc(NC(=O)c2cccc(F)c2)s1)NC1CC1	none
COc1cccc(Nc2nc3ccc(C(=O)c4ccccc4)cc3n3cnnc23)c1	dFosB act-1 19 | dFosB act-2 inactive
CN(C)CCCN(C(=O)c1ccc(Cl)s1)c1nc2cc3c(cc2s1)OCO3	dFosB act-1 18.0 | dFosB act-2 inactive
Cc1ccc(C)c(NC(=O)COC(=O)c2ccc3c(c2)OCCO3)c1	dFosB act-1 33 (no result: IMP-1 inh, VIM-2 inh) | dFosB act-2 inactive
CCCCNc1c(CCc2ccccc2)nc2nc(C)cc(C)n12	none (no result: IMP-1 inh, dFosB act-1, VIM-2 inh)
COc1cc(NC(=O)C2Cc3ccccc3CN2S(C)(=O)=O)cc(OC)c1 (stereo not drawn)	dFosB act-1 23 | dFosB act-2 inactive
Nc1nnc(CC(=O)N/N=C/c2cccc(OCCOc3ccccc3)c2)s1	none
CCCCc1nc(Cl)c(CO)n1Cc1ccc(-c2ccccc2-c2nn[nH]n2)cc1	none
CCOc1ccc(S(=O)(=O)Nc2ccn(C)n2)cc1	none (no result: IMP-1 inh, VIM-2 inh)
Cc1ccccc1OCc1nnc(SCC(=O)Nc2ccc3nc(SCC(=O)Nc4ccccc4)sc3c2)n1C	dFosB act-1 20 | dFosB act-2 inactive
CC(CCc1ccccc1)NC(=O)CNC(=S)N(Cc1cccs1)C1CCCC1 (stereo not drawn)	none
COc1ccc2cc1Oc1ccc(cc1)C[C@H]1c3cc(c(OC)cc3CCN1C)Oc1c(OC)c(OC)cc3c1[C@H](C2)N(C)CC3	dFosB act-1 26 (no result: IMP-1 inh, VIM-2 inh) | dFosB act-2 inconclusive
COC(=O)c1cc(-c2ccc(Br)cc2)c2c(=O)[nH]c(=O)n(C)c2n1	none
Cc1ccc(OCCC(=O)N(CCC(C)C)c2c(N)n(Cc3ccccc3)c(=O)[nH]c2=O)cc1	dFosB act-1 24 (no result: IMP-1 inh, VIM-2 inh) | dFosB act-2 inactive
O=C(Nc1ccc(-c2nc3ccccc3[nH]2)cc1)c1ccc(N2C(=O)CCC2=O)cc1	dFosB act-1 25 | dFosB act-2 inactive
COc1ccc(C(=O)N[C@H](C(=O)OCc2cc(=O)oc3cc(C)ccc23)C(C)C)cc1	none
Nc1c(N(Cc2ccco2)C(=O)c2ccccc2F)c(=O)[nH]c(=O)n1Cc1ccccc1	none (no result: IMP-1 inh, VIM-2 inh)
COc1ccc2cc(C#N)c(SCC(=O)NNC(=O)Cc3ccccc3)nc2c1	dFosB act-1 68 | dFosB act-2 inactive
COc1ccc(N2CC(C(=O)Nc3ccccc3C(=O)NC3CC3)CC2=O)cc1 (stereo not drawn)	none
CCCCOCCCNC(=O)C[C@@H]1C[C@@]2(C(=O)OC)CCCCC=C2N(CCc2ccc(OC)c(OC)c2)C1=O	none (no result: IMP-1 inh, dFosB act-1, VIM-2 inh)
